Values after ≈ are worked out from the molar mass of the structure shown.
Assays:
Salmonella typhimurium = test: Antibacterial activity against Salmonella typhimurium TISTR 292 by 2-fold serial dilution method; format: functional, Salmonella enterica subsp. enterica serovar Typhimurium
Bacillus cereus = test: Antibacterial activity against Bacillus cereus TISTR 688 by 2-fold serial dilution method; format: functional
Pseudomonas aeruginosa = test: Antibacterial activity against Pseudomonas aeruginosa TISTR 884 by 2-fold serial dilution method; format: functional
Staphylococcus aureus = test: Antibacterial activity against Staphylococcus aureus TISTR 1466 by 2-fold serial dilution method; format: functional
Saccharomyces cerevisiae = test: Inhibition of Saccharomyces cerevisiae alpha-glucosidase using p-nitrophenyl alpha-D-glucoside as substrate at 100 uM preincubated for 0.5 hrs followed by substrate addition measured after 1 hr by colorimetric method relative to control
Method in brief: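 Test compound at 100 μM; enzyme (0.4 U/mL) preincubated with compound 0.5 h at 37 °C in 50 mM K2HPO4−KH2PO4 buffer, 10% DMSO final; reaction started with p-nitrophenyl α-D-glucoside (3 mM), 1 h at 37 °C; stopped with 0.1 M Na2CO3; absorbance read at 405 nm; percent inhibition.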

Bacillus subtilis = test: Antibacterial activity against Bacillus subtilis TISTR 008 by 2-fold serial dilution method; format: functional
[1] = Inhibition of Saccharomyces cerevisiae alpha-glucosidase using p-nitrophenyl alpha-D-glucoside as substrate preincubated for 0.5 hrs followed by substrate addition measured after 1 hr by colorimetric method
Method in brief: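 Enzyme (0.4 U/mL) and compound preincubated 0.5 h at 37 °C in 50 mM K2HPO4−KH2PO4 buffer, final DMSO 10%; p-nitrophenyl α-D-glucoside (3 mM) added, further 1 h at 37 °C; terminated with 0.1 M Na2CO3, A405 read immediately as relative hydrolysis rate; IC50 determined; acarbose positive control.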

Escherichia coli = test: Antibacterial activity against Escherichia coli TISTR 780 by 2-fold serial dilution method; format: functional

Compound | MIC (Salmonella typhimurium; Salmonella enterica) [µg/mL] | MIC (Bacillus cereus) [µg/mL] | MIC (Pseudomonas aeruginosa) [µg/mL] | MIC (Staphylococcus aureus) [µg/mL] | inhibition (Saccharomyces cerevisiae) [%] | MIC (Bacillus subtilis) [µg/mL] | IC50 [1] [µM] | MIC (Escherichia coli) [µg/mL] | MIC (Salmonella typhimurium; Salmonella enterica subsp. enterica serovar Typhimurium) [µg/mL]
COc1c(O)cc2oc3cc4c(c(O)c3c(=O)c2c1C/C=C(\C)CCC=C(C)C)C=CC(C)(C)O4 | 128 (≈ 269 µM) | 64 (≈ 134 µM) | 128 (≈ 269 µM) | 128 (≈ 269 µM) | 71.7 | 64 (≈ 134 µM) | 18.6 | 64 (≈ 134 µM) | –
CC(C)=CCC/C(C)=C/CC1(C/C=C(\C)CCC=C(C)C)C(=O)C(O)=Cc2oc3cc(O)cc(O)c3c(=O)c21 (stereo not drawn) | 64 (≈ 120 µM) | 8 (≈ 15 µM) | 128 (≈ 240 µM) | > 128 | 62.9 | 8 (≈ 15 µM) | 36.4 | > 128 | –
COc1c(O)cc2oc3cc4c(c(O)c3c(=O)c2c1CC=C(C)C)C=CC(C)(C)O4 [MANGOSTANIN] | 128 (≈ 313 µM) | 4 (≈ 9.79 µM) | 128 (≈ 313 µM) | 64 (≈ 157 µM) | 70.1 | 8 (≈ 19.6 µM) | 34.6 | > 128 | –
COc1cc2oc3cc(O)c4c(c3c(=O)c2c(O)c1CC=C(C)C)CCC(C)(C)O4 | 128 (≈ 312 µM) | 128 (≈ 312 µM) | > 128 | 128 (≈ 312 µM) | – | – | – | > 128 | –
CN[C@H](CC(C)C)C(=O)N[C@H]1C(=O)N[C@@H](CC(N)=O)C(=O)N[C@H]2C(=O)N[C@H]3C(=O)N[C@H](C(=O)N[C@H](C(=O)O)c4cc(O)cc(O)c4-c4cc3ccc4O)[C@H](O)c3ccc(c(Cl)c3)Oc3cc2cc(c3O[C@@H]2O[C@H](CO)[C@@H](O)[C@H](O)[C@H]2O[C@H]2C[C@](C)(N)[C@H](O)[C@H](C)O2)Oc2ccc(cc2Cl)[C@H]1O [VANCOMYCIN] | – | 0.25 (≈ 0.173 µM) | – | 0.25 (≈ 0.173 µM) | – | 0.25 (≈ 0.173 µM) | – | – | –
COc1cc2c(=O)c3c(O)c4c(cc3oc2cc1O)OC(C)(CCC=C(C)C)C=C4 (stereo not drawn) | 128 (≈ 313 µM) | 32 (≈ 78.3 µM) | 128 (≈ 313 µM) | > 128 | – | 64 (≈ 157 µM) | – | > 128 | –
COc1cc2c(=O)c3c(O)c(C/C=C(\C)CCC=C(C)C)c(O)cc3oc2cc1O [COWAXANTHONE] | 128 (≈ 312 µM) | 64 (≈ 156 µM) | 128 (≈ 312 µM) | > 128 | – | 64 (≈ 156 µM) | – | > 128 | –
COc1cc2oc3cc(O)c4c(c3c(=O)c2c(O)c1CC=C(C)C)C=CC(C)(C)O4 | 128 (≈ 313 µM) | 128 (≈ 313 µM) | 128 (≈ 313 µM) | 128 (≈ 313 µM) | 50.8 | 128 (≈ 313 µM) | – | > 128 | –
CC(C)=CCC/C(C)=C\CC1(CC=C(C)C)C(=O)C(O)=Cc2oc3cc(O)cc(O)c3c(=O)c21 (stereo not drawn) [GARCINIANONE B] | 64 (≈ 138 µM) | 2 (≈ 4.31 µM) | 128 (≈ 276 µM) | 64 (≈ 138 µM) | 69.1 | 2 (≈ 4.31 µM) | 11.7 | 64 (≈ 138 µM) | –
GENTAMICIN | – | – | 2 | – | – | – | – | 0.25 | 0.125
C[C@H]1O[C@H](O[C@H]2[C@H](O)[C@@H](O)[C@@H](O[C@H]3[C@H](O)[C@@H](O)C(O)O[C@@H]3CO)O[C@@H]2CO)[C@H](O)[C@@H](O)[C@@H]1N[C@H]1C=C(CO)[C@@H](O)[C@H](O)[C@H]1O (stereo partly drawn) [ACARBOSE] | – | – | – | – | – | – | 8 | – | –
COc1c(O)cc2oc3cc(O)c(CC=C(C)C)c(O)c3c(=O)c2c1CC=C(C)C [MANGOSTIN] | 64 (≈ 156 µM) | 8 (≈ 19.5 µM) | 128 (≈ 312 µM) | 64 (≈ 156 µM) | 72 | 8 (≈ 19.5 µM) | 7.8 | 64 (≈ 156 µM) | –
CC(C)=CCC/C(C)=C\CC1(C/C=C(\C)CCC=C(C)C)C(=O)C(O)=Cc2oc3cc(O)cc(O)c3c(=O)c21 (stereo not drawn) | 64 (≈ 120 µM) | 8 (≈ 15 µM) | 128 (≈ 240 µM) | 64 (≈ 120 µM) | 75.8 | 8 (≈ 15 µM) | 55.3 | 64 (≈ 120 µM) | –
COc1c(O)cc2oc3cc(O)cc(O)c3c(=O)c2c1C/C=C(\C)CCC=C(C)C [RUBRAXANTHONE] | 64 (≈ 156 µM) | 4 (≈ 9.75 µM) | 64 (≈ 156 µM) | > 128 | 71.2 | 2 (≈ 4.87 µM) | 23.4 | 64 (≈ 156 µM) | –
CC(C)=CCC/C(C)=C/CC1(CC=C(C)C)C(=O)C(O)=Cc2oc3cc(O)cc(O)c3c(=O)c21 (stereo not drawn) [GARCINIANONE A] | 64 (≈ 138 µM) | 4 (≈ 8.61 µM) | 128 (≈ 276 µM) | 64 (≈ 138 µM) | 66.7 | 2 (≈ 4.31 µM) | 34 | 64 (≈ 138 µM) | –
COc1cc2oc3cc(OC)c(CC=C(C)C)c(O)c3c(=O)c2c(CC=C(C)C)c1O | 128 (≈ 302 µM) | 128 (≈ 302 µM) | 128 (≈ 302 µM) | > 128 | 56.4 | 128 (≈ 302 µM) | – | > 128 | –
COc1c(O)c(CC=C(C)C)c2oc3cc(O)c(CC=C(C)C)c(O)c3c(=O)c2c1CC=C(C)C | 128 (≈ 267 µM) | 32 (≈ 66.9 µM) | 128 (≈ 267 µM) | > 128 | – | 32 (≈ 66.9 µM) | – | > 128 | –
COc1cc2oc3cc(OC)c(OC)c(CC=C(C)C)c3c(=O)c2c(O)c1CC=C(C)C | 128 (≈ 292 µM) | > 128 | 128 (≈ 292 µM) | 128 (≈ 292 µM) | 53.8 | 128 (≈ 292 µM) | – | 64 (≈ 146 µM) | –
COc1cc2oc3cc4c(c(O)c3c(=O)c2c(CC=C(C)C)c1O)C=CC(C)(C)O4 | 128 (≈ 313 µM) | 128 (≈ 313 µM) | 128 (≈ 313 µM) | > 128 | – | 128 (≈ 313 µM) | – | > 128 | –
COc1cc2oc3cc(O)c(OC)c(CC=C(C)C)c3c(=O)c2c(O)c1CC=C(C)C | 128 (≈ 302 µM) | 16 (≈ 37.7 µM) | 128 (≈ 302 µM) | > 128 | 73.1 | 4 (≈ 9.42 µM) | 8.7 | > 128 | –
CC(C)=CCCC1(C)C=Cc2c(c(O)cc3oc4cc5c(c(O)c4c(=O)c23)C=CC(C)(C)O5)O1 (stereo not drawn) | 64 (≈ 139 µM) | 64 (≈ 139 µM) | 128 (≈ 278 µM) | > 128 | – | 128 (≈ 278 µM) | – | > 128 | –
COc1cc2oc3cc4c(c(O)c3c(=O)c2c(CC=C(C)C)c1OC)C=CC(C)(C)O4 | 64 (≈ 151 µM) | 128 (≈ 303 µM) | 128 (≈ 303 µM) | > 128 | 62.2 | 128 (≈ 303 µM) | 26.2 | > 128 | –

— ChEMBL document CHEMBL3421562, “Bioactive prenylated xanthones from the young fruits and flowers of Garcinia cowa” (J Nat Prod, 2015)
